In brackets after ≈: the same amount, converted by molar mass. Activity calls are given as the source filed them. The rule behind the calls is not given here.
Tests used:
Format in all cases: functional, organism-based
[1] = system: Candida parapsilosis; test: Antifungal activity against Candida parapsilosis at 0.5 ug/ml after 24 hrs
Procedure, shortened: (§1)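 Time-kill with C. parapsilosis strain no. 3. A 0.5 McFarland suspension was diluted 1:10 into MOPS-buffered RPMI 1640 with drug alone or combined, shaken at 35°C. Samples were taken at 0, 2, 6 and 24 h, serially diluted 10-fold and plated on Sabouraud dextrose agar. CFU counted after 48 h at 35°C; detection limit 20 CFU/ml. Triplicate.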

[2] = system: Candida parapsilosis; test: Growth inhibition of Candida parapsilosis after 48 hrs by broth dilution assay; conditions: Lodderomyces parapsilosis
Procedure, shortened: (§2)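 CLSI-derived checkerboard broth microdilution in RPMI 1640 with 0.165 M MOPS, pH 7.0. Final ranges were AMB 0.03–2.0 µg/ml and CAS 0.03–64 µg/ml, alone or combined. Inoculum 1.0 x 10^3 to 5.0 x 10^3 CFU/ml (2x), 35°C in air. OD490 read at 24 and 48 h; IC50/IC90 taken as 50%/90% turbidity reduction versus control. Quintuplicate.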

[3] = system: Candida parapsilosis; test: Growth inhibition of Candida parapsilosis after 24 hrs by broth dilution assay; conditions: Lodderomyces parapsilosis; procedure, shortened: as §2
[4] = system: Candida parapsilosis; test: Fungistatic effect on Candida parapsilosis at 256 ug/ml after 24 hrs
[5] = system: Candida parapsilosis; test: Antifungal activity against Candida parapsilosis at 4 ug/ml after 24 hrs; procedure, shortened: as §1

Row | Structure (SMILES) | Activity [1] | IC50 [2] | IC90 [2] | IC50 [3] | IC90 [3] | Activity [4] | Activity [5]
1 | C[C@@H]1[C@H](O)[C@@H](C)/C=C/C=C/C=C/C=C/C=C/C=C/C=C/[C@H](O[C@@H]2O[C@H](C)[C@@H](O)[C@H](N)[C@@H]2O)C[C@@H]2O[C@](O)(C[C@@H](O)C[C@@H](O)[C@H](O)CC[C@@H](O)C[C@@H](O)CC(=O)O[C@H]1C)C[C@H](O)[C@H]2C(=O)O [AMPHOTERICIN B] | inactive | 0.18 µg/mL (≈ 0.195 µM) | 0.68 µg/mL (≈ 0.736 µM) | 0.16 µg/mL (≈ 0.173 µM) | 0.34 µg/mL (≈ 0.368 µM) |  | 
2 | CC[C@H](C)C[C@H](C)CCCCCCCCC(=O)N[C@H]1C[C@@H](O)[C@@H](NCCN)NC(=O)[C@@H]2[C@@H](O)CCN2C(=O)[C@H]([C@H](O)CCN)NC(=O)[C@H]([C@H](O)[C@@H](O)c2ccc(O)cc2)NC(=O)[C@@H]2C[C@@H](O)CN2C(=O)[C@H]([C@@H](C)O)NC1=O [CASPOFUNGIN] |  | 1.17 µg/mL (≈ 1.07 µM) | 2.33 µg/mL (≈ 2.13 µM) | 0.79 µg/mL (≈ 0.723 µM) | 1.36 µg/mL (≈ 1.24 µM) | Active | inactive
